The nature of assay [1]: inhibitors of TNFa-induced NFkB p65 translocation, primary screen, imaging, HUVEC, MLSMR starter and 10KST1 sets (AID 438;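 active = inhibition above 20% together with a positive visual image hit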;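 note: compound added about 3h40 before a 20 min TNFalpha stimulation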;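 for inhibition: signal is the nuclear over cytoplasmic p65 intensity ratio per well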). To be noted: HUVEC TNFa-induced p65 nuclear translocation; cell count: measured here: nuclei count (cytotoxicity indicator), at 2.08 µM unless noted; inhibition: at 2 µM, stronger effect = higher value unless noted.
Assay [2] can be described thus: inhibitors of E-selectin induction by TNFa, primary screen, imaging, HUVEC, immunofluorescence, MLSMR starter and 10KST1 sets (AID 487).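 For inhibition: signal is fraction of cell area covered by stained E-selectin grains.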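 For nuclei count: 100% = median nuclei count of all wells on the same plate.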 The conditions noted are these: HUVEC TNFalpha-induced E-selectin immunofluorescence imaging, at 2 µM; inhibition: stronger effect = higher value; nuclei count: measured here: cell number, toxicity.
A short description of assay [3]: DUSP6 inhibitors restoring Erk phosphorylation by chemical complementation, primary imaging in DUSP6-transfected HeLa (AID 609;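 active = compounds giving at least 50% inhibition in the cell-based MKP-3 phosphatase rescue imaging test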;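 for inhibition: phospho-Erk level distribution per well compared with pooled transfected vehicle control wells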). To be noted: HeLa MKP-3 transfected, phospho-Erk imaging KS statistic, at 10 µM.
Assay [4] addresses Dual specificity protein phosphatase 6 (Homo sapiens) (UniProt Q16828). Described as above. The conditions noted are these: HeLa MKP-3 transfected, phospho-Erk imaging KS statistic, at 10 µM, stronger effect = higher value.
The target in assay [5] is Voltage-gated potassium channel subunit beta-2 (Rattus norvegicus) (UniProt P62483). Description: KvBeta enzyme negative modulators, primary screen, biochemical, NADPH fluorescence (AID 622;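 active = fluorescence slope higher than the sample average by over 3 SD, cut at about -0.22 in these data, passing the limit was not always enough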;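 note: slope of raw intensity against log time taken from 70 to 1610 s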). The conditions noted are these: recombinant KvBeta, 4-cyanobenzaldehyde reduction, at 10 µM, stronger effect = higher value.
The target is the same in assay [6]. Description: KvBeta positive modulators, primary screen, biochemical, NADPH fluorescence (AID 623;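 active = NADPH fluorescence slope more negative than the mean of all samples by about 3 SD, 99.7% confidence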;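 note: fluorescence intensity change per second fitted from 20 to 320 s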). To be noted: Recombinant KvBeta, NADPH fluorescence decrease slope, 10 min; at 10 µM; stronger effect = lower value.
In assay [7] the target is Alpha-2C adrenergic receptor (Homo sapiens) (UniProt P18825). Description: modulators of alpha2C/GIRK thallium flux, primary screen, cell-based, HEK293 alpha2C/GIRK1/2 (AID 624;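 active = fluorescence slope after compound addition differing from the mean of all screened samples at 99.7% confidence, in either direction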;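 note: slope of fluorescence ratio to pre-addition baseline per second over 15 to 24 s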). To be noted: thallium flux BTC fluorescence, at 10 µM, actives lie on both sides.
The nature of assay [8]: inhibitors of larval lipid processing in zebrafish, primary screen, whole organism, PED6 fluorescence, gall bladder and intestine (AID 686;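 active = a full or partial loss of lipid-probe fluorescence in the fish gall bladder, intestine or both, judged by eye; inactive = no fluorescence loss, or compound toxic to the fish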;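 note: larvae 5 to 7 days old with five fish per well; signal comes from phospholipase A2 cleavage of quenched PED6 carried via bile; overnight exposure to compound and PED6 before scoring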). The conditions noted are these: Zebrafish larvae PED6 lipid processing, fluorescence scoring. The method in brief:
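Also added: quenched phospholipase substrate PED6, 100 nM final, ingested by larvae; System: zebrafish larvae, 5-7 d; Quantity: 5 larvae per well; Compound: 20 µM single dose; Schedule: overnight compound and PED6 incubation; Read-out: visual per-well fluorescence inhibition score; Measured by: By-eye fluorescence microscopy; Medium: E3.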

Assay [9] can be described thus: inhibitors of Chlamydomonas gravitaxis, primary screen, whole organism, Chlamydomonas reinhardtii, WT vs cilia-less mutant, absorbance, 96-well (AID 463189;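 active = inhibition at or above 50% relative to wild type and mutant plate controls; inactive = inhibition below 50%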;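 note: 0% = wild type cc124 cells in DMSO and 100% = ciliumless bld1 mutant cells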). The conditions noted are these: OD600 absorbance, 2 days, at 10 µM, stronger effect = higher value.
Where [10] appears, read: measured here: cell density z-score.
Setting [11] is: measured here: nuclear c-Myc green intensity z-score.
Setting [12] is: measured here: nuclear pErk red intensity z-score, stronger effect = higher value.

Active and inactive are the calls of the source.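 Rule for the calls, unless noted: active = visually confirmed hit in the image check and inhibition above 20%; inconclusive = visually confirmed hit but inhibition not above 20%; inactive = no visual hit in the image check.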

The values that follow come from PubChem BioAssay.

Chain of Dual specificity protein phosphatase 6 (Homo sapiens) (Q16828 whole entry, looked up): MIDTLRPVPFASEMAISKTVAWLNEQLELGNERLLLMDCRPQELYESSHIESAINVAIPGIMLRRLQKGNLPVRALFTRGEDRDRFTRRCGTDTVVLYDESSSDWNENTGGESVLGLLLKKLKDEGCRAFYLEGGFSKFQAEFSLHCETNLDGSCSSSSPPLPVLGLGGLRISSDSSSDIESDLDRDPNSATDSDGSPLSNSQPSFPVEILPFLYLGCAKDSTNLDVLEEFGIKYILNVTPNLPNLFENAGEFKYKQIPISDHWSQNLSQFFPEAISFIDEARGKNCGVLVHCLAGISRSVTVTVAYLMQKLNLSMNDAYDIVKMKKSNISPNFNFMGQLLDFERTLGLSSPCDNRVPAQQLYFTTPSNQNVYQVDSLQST
Chain of Alpha-2C adrenergic receptor (Homo sapiens) (P18825 whole entry, looked up): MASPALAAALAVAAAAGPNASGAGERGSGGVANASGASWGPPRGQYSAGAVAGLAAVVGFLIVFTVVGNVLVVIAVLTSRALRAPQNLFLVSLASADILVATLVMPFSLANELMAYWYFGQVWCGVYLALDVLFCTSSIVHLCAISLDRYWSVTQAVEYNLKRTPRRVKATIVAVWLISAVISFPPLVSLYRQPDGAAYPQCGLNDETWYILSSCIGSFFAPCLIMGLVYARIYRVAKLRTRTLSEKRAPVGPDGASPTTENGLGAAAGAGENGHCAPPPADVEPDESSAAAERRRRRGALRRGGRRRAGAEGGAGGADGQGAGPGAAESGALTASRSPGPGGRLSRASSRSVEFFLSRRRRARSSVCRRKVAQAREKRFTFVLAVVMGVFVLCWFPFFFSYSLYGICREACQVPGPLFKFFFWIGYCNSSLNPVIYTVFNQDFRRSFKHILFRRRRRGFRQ
Chain of Voltage-gated potassium channel subunit beta-2 (Rattus norvegicus) (P62483 whole entry, looked up): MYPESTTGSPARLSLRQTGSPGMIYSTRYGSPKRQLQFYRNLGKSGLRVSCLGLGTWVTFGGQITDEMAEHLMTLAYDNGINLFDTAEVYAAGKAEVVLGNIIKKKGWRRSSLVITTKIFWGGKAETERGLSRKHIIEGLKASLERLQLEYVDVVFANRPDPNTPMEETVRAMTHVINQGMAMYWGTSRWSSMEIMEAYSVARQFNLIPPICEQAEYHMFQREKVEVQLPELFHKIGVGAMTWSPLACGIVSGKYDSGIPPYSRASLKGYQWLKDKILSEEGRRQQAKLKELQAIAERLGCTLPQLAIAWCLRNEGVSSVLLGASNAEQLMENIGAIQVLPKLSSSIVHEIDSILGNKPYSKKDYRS

`CCCCSP1(=S)NCCCN1` had a cell count in assay [1] of 430. The inhibition was -6.2% (inactive) in [1], -45.8% (inactive) in [2], 22.7% (inactive) in assay [4] and 32.8% (inactive) in [9]. The molecule further gave a nuclei count in [2] of 139%. Moreover, the figures for the z-score in assay [3] (setting [10]), in [3] (setting [11]) and in assay [3] (setting [12]) were 1.38, -0.994 and 0.0968, respectively. Besides, in assay [5], the fluorescence slope was -0.484 (inactive). Moreover, the NADPH fluorescence slope in assay [6] is -0.000231 (inactive). In assay [7], the slope was 0.00525 (inactive). Moreover, the outcome in [8] was inactive.
The molecule `CN1CC=C2C(C#N)=C(N)C(C#N)(C#N)C(c3ccncc3)C2C1` (centres undefined) displayed a cell count in assay [1] of 568. Moreover, the inhibition in assay [1] was -17% (inactive); in assay [2], 30.3% (inactive); in [4], 67.6% (inactive); in assay [9], 11.3% (inactive). In [2], this molecule yielded a nuclei count of 179%. For the same molecule, the z-score in assay [3] (setting [10]) was -0.865; in [3] (setting [11]) it was 3.38; in assay [3] (setting [12]), -0.482. In assay [5], the fluorescence slope is -0.392 (inactive). Also, the NADPH fluorescence slope in assay [6] is -5.3e-05 (inactive). Moreover, the slope in [7] was 0.00203 (inactive). In [8], the result was inactive.
On to `O=c1[nH]c(=O)n(Cc2ccco2)c(O)c1C=NCc1ccc2c(c1)OCO2`, for which the cell count in assay [1] worked out at 562. For the same molecule, the inhibition in [1] is -4.8% (inactive); in assay [2], 50.7% (inactive); in assay [4], -8.76% (inactive); in assay [9], 18.3% (inactive). In addition, the nuclei count in assay [2] stood at 148%. Further, the z-score in assay [3] (setting [10]) is -1.72; in [3] (setting [11]) it was -1.79; in assay [3] (setting [12]) it was -0.396. Besides, the fluorescence slope in assay [5] is -0.254 (inactive). Also, the NADPH fluorescence slope in [6] was -1.2e-06 (inactive). In addition, in assay [7], the slope was 0.00624 (inactive). Also, the call in [8] was inactive.
The molecule `CCCCSP1(=S)NCCCO1` (centres undefined) showed a cell count in assay [1] of 490. Also, the inhibition in assay [1] was -12.8% (inactive); in assay [2], -2.8% (inactive); in assay [4], 9.39% (inactive); in [9] it was 18.8% (inactive). In assay [2], this molecule yielded a nuclei count of 116%. Besides, the z-score is 0.851 in [3] (setting [10]), -1.48 in [3] (setting [11]) and -1.55 in assay [3] (setting [12]). Besides, the fluorescence slope in assay [5] is -0.465 (inactive). Further, in [6], the NADPH fluorescence slope was -0.000374 (inactive). Also, in [7], the slope is 0.00445 (inactive). In addition, the result in assay [8] was inactive.
In turn, `CCCCCCn1c(O)c(C=Nc2c(C)n(C)n(-c3ccccc3)c2=O)c(=O)[nH]c1=O` had a cell count in assay [1] of 335. The inhibition is -9.2% (inactive) in assay [1], -82.5% (inactive) in assay [2], -7.01% (inactive) in assay [4] and 5.18% (inactive) in [9]. Further, the nuclei count in [2] came out at 152%. The z-score was -0.0314 in assay [3] (setting [10]), 0.533 in assay [3] (setting [11]) and 1.54 in assay [3] (setting [12]). Further, the fluorescence slope in assay [5] is -0.359 (inactive). Besides, the NADPH fluorescence slope in assay [6] was -0.000298 (inactive). The slope in [7] is 0.00815 (inactive). Further, the molecule was called inactive in [8].
Turning to `COc1ccc(-n2c(SC)nc3ccccc3c2=O)cc1`, the cell count in assay [1] was found to be 594. In addition, the inhibition in assay [1] was -3.7% (inactive); in assay [2], -93.7% (inactive); in assay [4] it was 4.25% (inactive); in [9] it was 12.5% (inactive). The molecule further gave a nuclei count in assay [2] of 134%. The z-score in assay [3] (setting [10]) was -0.0992; in [3] (setting [11]), -1.67; in [3] (setting [12]), -0.0859. Further, in assay [5], the fluorescence slope is -0.492 (inactive). Further, the NADPH fluorescence slope in assay [6] is -0.000141 (inactive). Moreover, the slope in assay [7] is 0.00471 (inactive). Moreover, the molecule was called inactive in assay [8].
Turning to `CN(C)CCc1nn[nH]n1`, in assay [1], the cell count is 586. Besides, the inhibition in assay [1] was -12.8% (inactive); in assay [2], -15.2% (inactive); in assay [4], 1.75% (inactive); in assay [9], 25.8% (inactive). In [2], this molecule showed a nuclei count of 115%. The figures for the z-score in [3] (setting [10]), in assay [3] (setting [11]) and in assay [3] (setting [12]) were -0.419, 0.458 and 0.261, respectively. In assay [5], the fluorescence slope was -0.47 (inactive). The NADPH fluorescence slope in assay [6] is -0.000339 (inactive). In addition, in assay [7], the slope was 0.00441 (inactive). Moreover, the call in assay [8] was inactive.
Molecule `COc1cccc(-n2c(C)nc3ccccc3c2=O)c1` had a cell count in assay [1] of 554. Besides, the inhibition was 7.1% (inactive) in assay [1], -57.2% (inactive) in assay [2], 7.73% (inactive) in assay [4] and -5.87% (inactive) in assay [9]. The nuclei count in assay [2] was found to be 161%. In addition, the z-score was 0.773 in [3] (setting [10]), 1.04 in assay [3] (setting [11]) and -1.15 in assay [3] (setting [12]). Besides, the fluorescence slope in assay [5] was -0.353 (inactive). Besides, the NADPH fluorescence slope in [6] was 2e-05 (inactive). Also, the slope in assay [7] was 0.00545 (inactive). Moreover, the call in assay [8] was inactive.
As to `O=c1[nH]c(=O)n(CCc2ccccc2)c(O)c1C=NCCCn1ccnc1`, the cell count in assay [1] turned out to be 364. Besides, the inhibition in assay [1] is -0.9% (inactive); in assay [2], -29% (inactive); in assay [4], -2.59% (inactive); in assay [9], 35.6% (inactive). The nuclei count in assay [2] came out at 94.5%. For the same molecule, the z-score was -0.281 in [3] (setting [10]), -0.0547 in assay [3] (setting [11]) and 0.509 in [3] (setting [12]). The fluorescence slope in [5] is -0.581 (inactive). Also, in assay [6], the NADPH fluorescence slope is 1.1e-06 (inactive). Moreover, in assay [7], the slope was 0.00497 (inactive). In addition, in [8], the molecule was called inactive.
`CCC(=NCCN1CCCCC1)c1c(O)n(C)c(=O)n(C)c1=O` came in with a cell count in assay [1] of 605. For the same molecule, the inhibition is 0.7% (inactive) in [1], -61.5% (inactive) in assay [2], 7.83% (inactive) in [4] and 18% (inactive) in assay [9]. Besides, the nuclei count in [2] stood at 154%. The z-score in assay [3] (setting [10]) is 0.767; in assay [3] (setting [11]) it was -1.21; in assay [3] (setting [12]), 0.171. Further, the fluorescence slope in assay [5] was -0.517 (inactive). Further, the NADPH fluorescence slope in [6] was -3.9e-05 (inactive). Besides, the slope in assay [7] is 0.00466 (inactive). Further, the molecule was classed as inactive in assay [8].
With `CCN(CC)CCN=C(C)c1c(O)n(-c2ccccc2OC)c(=O)[nH]c1=O`, the cell count in [1] is 564. The inhibition in assay [1] is 0.8% (inactive); in assay [2] it was -34% (inactive); in assay [4] it was -2.91% (inactive); in assay [9], -0.4% (inactive). This molecule yielded a nuclei count in assay [2] of 88.8%. Also, the figures for the z-score in assay [3] (setting [10]), in [3] (setting [11]) and in assay [3] (setting [12]) were -0.563, -1.02 and 1.36, respectively. Besides, the fluorescence slope in [5] was -0.555 (inactive). Moreover, the NADPH fluorescence slope in assay [6] was -2.8e-05 (inactive). Also, the slope in assay [7] is 0.0051 (inactive). Also, the molecule was called inactive in assay [8].
As to `COCC(C)OC(=O)c1c(N)n(Cc2ccco2)c2nc3ccccc3nc12` (centres undefined), the cell count in [1] was found to be 433. Further, the inhibition was -9.3% (inactive) in assay [1], -115% (inactive) in [2], -11.9% (inactive) in assay [4] and 7.25% (inactive) in [9]. Besides, the nuclei count in [2] was determined as 147%. For the same molecule, the z-score was -0.578 in assay [3] (setting [10]), 0.931 in [3] (setting [11]) and -0.00965 in assay [3] (setting [12]). Besides, the fluorescence slope in assay [5] is -0.0512 (inactive). Besides, the NADPH fluorescence slope in [6] is -2.8e-07 (inactive). The slope in assay [7] was 0.0047 (inactive). For the same molecule, the call in assay [8] was inactive.
`CC1CCC(C(C)C)C(OP(N)(=O)c2ccccc2)C1` (centres undefined): the cell count in [1] came to 413. In addition, the inhibition was -4.7% (inactive) in [1], -225% (inactive) in assay [2], 36.1% (inactive) in assay [4] and 1.67% (inactive) in [9]. The molecule further showed a nuclei count in [2] of 189%. Further, the results for the z-score in assay [3] (setting [10]), in assay [3] (setting [11]) and in assay [3] (setting [12]) were 1.77, -0.238 and 0.0184, respectively. The fluorescence slope in assay [5] is -0.406 (inactive). Moreover, the NADPH fluorescence slope in assay [6] is -7.4e-05 (inactive). The slope in assay [7] was 0.00486 (inactive). Besides, the molecule was called inactive in assay [8].

As a reminder, the inhibition is the change of the read-out against control, counted positive when it falls.
